Tests used:
Kidney = test: Drug uptake in ddY mouse kidney at 370 kBq/100 ul, iv at 2 mins by gamma-counting analysis; assay type: ADME, organism-based; conditions: in vivo
Summary of the method: (§1)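 Normal male ddY mice (5 weeks, 20−22 g, n = 5) received 370 kBq of tracer in 100 μL saline with 5% EtOH via tail vein. Mice were sacrificed at set times after injection, and organs were excised, weighed and γ-counted against diluted injectate aliquots. Values are %ID per gram, except stomach and intestine as %ID per organ, given as mean ± SD of 5 mice.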

Lung [1] = test: Drug uptake in ddY mouse lung at 370 kBq/100 ul, iv at 30 mins by gamma-counting analysis; assay type: ADME, organism-based; conditions: in vivo, 0.5 h; summary of the method: as §1
Lung [2] = test: Drug uptake in ddY mouse lung at 370 kBq/100 ul, iv at 10 mins by gamma-counting analysis; assay type: ADME, organism-based; conditions: in vivo; summary of the method: as §1
Spleen [3] = test: Drug uptake in ddY mouse spleen at 370 kBq/100 ul, iv at 60 mins by gamma-counting analysis; assay type: ADME, organism-based; conditions: in vivo, 1 h; summary of the method: as §1
Spleen [4] = test: Drug uptake in ddY mouse spleen at 370 kBq/100 ul, iv at 10 mins by gamma-counting analysis; assay type: ADME, organism-based; conditions: in vivo; summary of the method: as §1
Spleen [5] = test: Drug uptake in ddY mouse spleen at 370 kBq/100 ul, iv at 2 mins by gamma-counting analysis; assay type: ADME, organism-based; conditions: in vivo; summary of the method: as §1
Liver = test: Drug uptake in ddY mouse liver at 370 kBq/100 ul, iv at 10 mins by gamma-counting analysis; assay type: ADME, organism-based; conditions: in vivo; summary of the method: as §1
Brain [6] = test: Drug uptake in wild type C57BL6 mouse brain at 370 kBq/100 ul after 1 hr by autoradiographic analysis; assay type: ADME, tissue-based; conditions: in vitro
Summary of the method: (§2)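 Paraffin sections of brain were used: C57BL6 mice (wild-type, 12 months), human AD (person) and normal human. Sections were deparaffinized through xylene and graded ethanol, then equilibrated 30 min in PBS (0.2 M, pH 7.4). Incubated 1 h at room temperature with tracer, 370 kBq/100 μL, washed 1 min in 50% ethanol and rinsed with water. Imaging plate exposed overnight. Plaques confirmed by thioflavin-S or anti-Aβ1-42 monoclonal immunostaining.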

Lung [7] = test: Drug uptake in ddY mouse lung at 370 kBq/100 ul, iv at 2 mins by gamma-counting analysis; assay type: ADME, organism-based; conditions: in vivo; summary of the method: as §1
Heart [8] = test: Drug uptake in ddY mouse heart at 370 kBq/100 ul, iv at 30 mins by gamma-counting analysis; assay type: ADME, organism-based; conditions: in vivo, 0.5 h; summary of the method: as §1
Heart [9] = test: Drug uptake in ddY mouse heart at 370 kBq/100 ul, iv at 10 mins by gamma-counting analysis; assay type: ADME, organism-based; conditions: in vivo; summary of the method: as §1
Heart [10] = test: Drug uptake in ddY mouse heart at 370 kBq/100 ul, iv at 2 mins by gamma-counting analysis; assay type: ADME, organism-based; conditions: in vivo; summary of the method: as §1
Bone [11] = test: Drug uptake in ddY mouse bone at 370 kBq/100 ul, iv at 60 mins by gamma-counting analysis; assay type: ADME, organism-based, Bone element; conditions: in vivo, 1 h; summary of the method: as §1
Bone [12] = test: Drug uptake in ddY mouse bone at 370 kBq/100 ul, iv at 2 mins by gamma-counting analysis; assay type: ADME, organism-based, Bone element; conditions: in vivo; summary of the method: as §1
Bone [13] = test: Drug uptake in ddY mouse bone at 370 kBq/100 ul, iv at 30 mins by gamma-counting analysis; assay type: ADME, organism-based, Bone element; conditions: in vivo, 0.5 h; summary of the method: as §1
Brain [14] = test: Drug uptake in ddY mouse brain at 370 kBq/100 ul, iv at 30 mins by gamma-counting analysis; assay type: ADME, organism-based; conditions: in vivo, 0.5 h; summary of the method: as §1
Brain [15] = test: Drug uptake in ddY mouse brain at 370 kBq/100 ul, iv at 60 mins by gamma-counting analysis; assay type: ADME, organism-based; conditions: in vivo, 1 h; summary of the method: as §1
Brain [16] = test: Drug uptake in ddY mouse brain at 370 kBq/100 ul, iv at 10 mins by gamma-counting analysis; assay type: ADME, organism-based; conditions: in vivo; summary of the method: as §1
Brain [17] = test: Drug uptake in ddY mouse brain at 370 kBq/100 ul, iv at 2 mins by gamma-counting analysis; assay type: ADME, organism-based; conditions: in vivo; summary of the method: as §1
Blood [18] = test: Drug uptake in ddY mouse blood at 370 kBq/100 ul, iv at 60 mins by gamma-counting analysis; assay type: ADME, organism-based; conditions: in vivo, 1 h; summary of the method: as §1
Blood [19] = test: Drug uptake in ddY mouse blood at 370 kBq/100 ul, iv at 30 mins by gamma-counting analysis; assay type: ADME, organism-based; conditions: in vivo, 0.5 h; summary of the method: as §1
Blood [20] = test: Drug uptake in ddY mouse blood at 370 kBq/100 ul, iv at 2 mins by gamma-counting analysis; assay type: ADME, organism-based; conditions: in vivo; summary of the method: as §1
Brain [21] = test: Drug uptake in wild type C57BL6 mouse brain at 370 kBq/100 ul after 1 hr by thioflavinS-staining method; assay type: ADME, tissue-based; summary of the method: as §2
Brain [22] = test: Drug uptake in wild type C57BL6 mouse brain at 40.7 MBq, iv after 30 mins by autoradiographic analysis; assay type: ADME, organism-based; conditions: in vivo, 0.5 h
Summary of the method: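 Wild-type C57BL6 mice (18 months) received 40.7 MBq tracer iv via the femoral vein in 100 μL saline with 5% EtOH. Decapitated at 30 min, and brains frozen in powdered dry ice. 20 μm sections exposed to an imaging plate for 8 h, then the same sections stained with thioflavin-S.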

[23] = n-Octanol-PBS buffer partition coefficient, log D of the compound at 370 kBq after 3 mins at pH 7.4; assay type: physicochemical
Summary of the method: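 For log D, tubes containing n-octanol and PBS were vortexed 3 min at room temperature and centrifuged 5 min at 3000 rpm. Weighed samples of the octanol (100 μL) and buffer (500 μL) layers were counted. Log D is the log of the ratio of counts per gram, octanol to PBS.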

Brain [24] = test: Ratio of drug uptake in brain at 2 mins to drug uptake in brain at 60 mins in ddY mouse at 370 kBq/100 ul, iv; assay type: ADME, organism-based; conditions: in vivo
Summary of the method: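 Tail-vein injection of 370 kBq/100 μL (saline, 5% EtOH) into male ddY mice (5 weeks, 20−22 g, n = 5). Brain excised at 2 and 60 min, weighed and γ-counted against diluted injectate. Uptake is %ID/g, and the ratio is brain at 2 min divided by brain at 60 min.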

Intestine [25] = test: Drug uptake in ddY mouse intestine at 370 kBq/100 ul, iv at 60 mins by gamma-counting analysis; assay type: ADME, organism-based; conditions: in vivo, 1 h; summary of the method: as §1
Intestine [26] = test: Drug uptake in ddY mouse intestine at 370 kBq/100 ul, iv at 10 mins by gamma-counting analysis; assay type: ADME, organism-based; conditions: in vivo; summary of the method: as §1
Intestine [27] = test: Drug uptake in ddY mouse intestine at 370 kBq/100 ul, iv at 2 mins by gamma-counting analysis; assay type: ADME, organism-based; conditions: in vivo; summary of the method: as §1
Stomach [28] = test: Drug uptake in ddY mouse stomach assessed per organ at 370 kBq/100 ul, iv at 60 mins by gamma-counting analysis; assay type: ADME, organism-based; conditions: in vivo, 1 h
Summary of the method: (§3)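 Male ddY mice (5 weeks, 20−22 g, n = 5) received tracer in saline with 5% EtOH, 370 kBq/100 μL, by tail vein. Killed at set times after dosing. Stomach removed, weighed and γ-counted against diluted aliquots of the injected dose. Reported as % injected dose per organ, mean ± SD of 5 mice.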

Stomach [29] = test: Drug uptake in ddY mouse stomach assessed per organ at 370 kBq/100 ul, iv at 10 mins by gamma-counting analysis; assay type: ADME, organism-based; conditions: in vivo; summary of the method: as §1
Stomach [30] = test: Drug uptake in ddY mouse stomach assessed per organ at 370 kBq/100 ul, iv at 30 mins by gamma-counting analysis; assay type: ADME, organism-based; conditions: in vivo, 0.5 h; summary of the method: as §3
Stomach [31] = test: Drug uptake in ddY mouse stomach assessed per organ at 370 kBq/100 ul, iv at 2 mins by gamma-counting analysis; assay type: ADME, organism-based; conditions: in vivo; summary of the method: as §1

| Compound | Drug uptake (Kidney) | Drug uptake (Lung [1]) | Drug uptake (Lung [2]) | Drug uptake (Spleen [3]) | Drug uptake (Spleen [4]) | Drug uptake (Spleen [5]) | Drug uptake (Liver) | Drug uptake (Brain [6]) | Drug uptake (Lung [7]) | Drug uptake (Heart [8]) | Drug uptake (Heart [9]) | Drug uptake (Heart [10]) | Drug uptake (Bone [11]) | Drug uptake (Bone [12]) | Drug uptake (Bone [13]) | Drug uptake (Brain [14]) | Drug uptake (Brain [15]) | Drug uptake (Brain [16]) | Drug uptake (Brain [17]) | Drug uptake (Blood [18]) | further results |
| --- | --- | --- | --- | --- | --- | --- | --- | --- | --- | --- | --- | --- | --- | --- | --- | --- | --- | --- | --- | --- | --- |
| CN(C)c1ccc(-c2nc3cc(OCCOCCOCC[18F])ccc3o2)cc1 | 8.71 % ID/g | 3.28 % ID/g | 3.64 % ID/g | 2.25 % ID/g | 2.88 % ID/g | 3.6 % ID/g | 11.36 % ID/g | Not Active | 5.18 % ID/g | 3.14 % ID/g | 3.52 % ID/g | 5.55 % ID/g | 3.45 % ID/g | 1.18 % ID/g | 1.96 % ID/g | 2.5 % ID/g | 2.12 % ID/g | 3.37 % ID/g | 5.29 % ID/g | 3.33 % ID/g | Drug uptake (Blood [19]): 2.84 % ID/g; Drug uptake (Blood [20]): 3.24 % ID/g; Drug uptake (Brain [21]): Not Active; Drug uptake (Brain [22]): Not Active; logD at 0.05 h [23]: 3.45; Ratio (Brain [24]): 2.5; Drug uptake (Intestine [25]): 15.82 % ID/g; Drug uptake (Intestine [26]): 15.7 % ID/g; Drug uptake (Intestine [27]): 4.8 % ID/g; Drug uptake (Stomach [28]): 1.41 %ID; Drug uptake (Stomach [29]): 1.37 %ID; Drug uptake (Stomach [30]): 1.51 %ID; Drug uptake (Stomach [31]): 1.1 %ID |
| CNc1ccc(-c2nc3cc(OCCOCCOCC[18F])ccc3o2)cc1 | 12.88 % ID/g | 5.3 % ID/g | 5.64 % ID/g | 3.42 % ID/g | 4.22 % ID/g | 3.9 % ID/g | 23.15 % ID/g | Not Active | 8.18 % ID/g | 4.84 % ID/g | 4.78 % ID/g | 8.57 % ID/g | 5.78 % ID/g | 3.17 % ID/g | 3.74 % ID/g | 4.07 % ID/g | 3.04 % ID/g | 4.41 % ID/g | 8.12 % ID/g | 4.87 % ID/g | Drug uptake (Blood [19]): 4.67 % ID/g; Drug uptake (Blood [20]): 4.76 % ID/g; Drug uptake (Brain [21]): Not Active; Drug uptake (Brain [22]): Not Active; logD at 0.05 h [23]: 3.09; Ratio (Brain [24]): 2.67; Drug uptake (Intestine [25]): 23.91 % ID/g; Drug uptake (Intestine [26]): 25 % ID/g; Drug uptake (Intestine [27]): 11.33 % ID/g; Drug uptake (Stomach [28]): 1.87 %ID; Drug uptake (Stomach [29]): 2.36 %ID; Drug uptake (Stomach [30]): 1.85 %ID; Drug uptake (Stomach [31]): 1.59 %ID |

From ChEMBL document CHEMBL2176925, “Novel ¹⁸F-labeled benzoxazole derivatives as potential positron emission tomography probes for imaging of cerebral β-amyloid plaques in Alzheimer's disease” (J Med Chem, 2012)
